# Assay outcomes as filed in PubChem BioAssay.
# In the library only some 3.9% were active in any assay of this set; here they are far more common.
# OX1R antag-1: antagonists of human orexin 1 receptor (OX1R) | Orexin/Hypocretin receptor type 1 (Homo sapiens), O43613 | OX1R-expressing cells, FRET antagonist read-out | inhibition, % at 6.6 µM | 1.8% of 330,000 active; in the data active = inhibition mostly above about 38%, no sharp cut-off; inactive = mostly below about 40%;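 note: 0% = agonist challenge alone and 100% = reference antagonist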
# Target sequence (O43613 whole entry, looked up): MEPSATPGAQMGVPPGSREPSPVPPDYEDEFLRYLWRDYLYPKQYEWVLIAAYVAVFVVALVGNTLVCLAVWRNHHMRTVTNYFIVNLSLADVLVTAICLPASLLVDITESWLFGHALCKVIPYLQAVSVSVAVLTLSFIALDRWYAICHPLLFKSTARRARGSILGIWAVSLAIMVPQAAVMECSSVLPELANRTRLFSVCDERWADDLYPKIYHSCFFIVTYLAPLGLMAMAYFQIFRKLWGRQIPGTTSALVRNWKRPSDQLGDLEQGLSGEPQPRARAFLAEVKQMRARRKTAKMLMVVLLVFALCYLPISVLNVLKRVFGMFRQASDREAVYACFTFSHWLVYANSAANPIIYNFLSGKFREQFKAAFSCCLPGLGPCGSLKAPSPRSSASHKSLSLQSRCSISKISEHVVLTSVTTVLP
# TAAR1 ag: human TAAR1 agonists, primary screen, Fluo-8 calcium fluorescence, CHO RD-HGA16 cells. activation, % at 3 µM. Trace amine-associated receptor 1 (Homo sapiens), Q96RJ0. vehicle wells 0%, saturating PEA agonist 100%. 0.99% of 360,000 active;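 active = activation above the mean activation of all test compounds in the run plus 3 SD, cut at about 38% in these data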
#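 Benchmarks: low control DMSO, high control PEA (EC100); System: CHO RD-HGA16 cells carrying human TAAR1 plus Gα16; Detection: Fluo-8 fluorescence, 5 s baseline then 140 s kinetic read; Schedule: 17-24 h plating, Fluo-8 75 min 37 °C, 30 min RT; Read-out basis: % activation from peak over basal fluorescence ratio, DMSO-to-PEA scaled.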
# CHO parental Ca: ATP-evoked calcium signal inhibitors, parental CHO, primary screen, counter-screen for OX1R antagonist project, cell-based, fluorescence, Fluo-8 calcium dye | parental CHO-K1, ATP-induced calcium, Fluo-8 fluorescence | inhibition, % at 5.6 µM | 0.63% of 330,000 active | AID 463079, 2010;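 active = inhibition above that plate's mean sample inhibition plus 3 SD, cut at about 26% in these data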;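 note: 0% = ATP-challenged DMSO wells and 100% = DMSO wells without ATP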
#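 Assay system – parental CHO cells · Reagent – ATP stimulus · Detection – intracellular calcium via Fluo-8 no-wash fluorescent dye · Evaluation – percent inhibition of ATP-evoked calcium rise, normalized to controls · Controls – ATP wells versus no-ATP DMSO wells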
# OX1R antag-2: OX1R (HCRTR1) antagonists, primary screen, fluorescence, CHO/OX1R cells, Fluo-8 calcium, orexin A; inhibition, % at 5 µM; Orexin/Hypocretin receptor type 1 (Homo sapiens), O43613; AID 434989, 2010; Fluo-8 calcium fluorescence; 0.43% of 330,000 active;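 active = inhibition above its plate's threshold, mean inhibition of all tested compounds on the plate plus 3 SD, cut at about 37% in these data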;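 note: 0% = orexin A challenge wells and 100% = SB-334867-A antagonist wells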
# TAAR1 antag: human TAAR1 antagonists, primary screen, Fluo-8 calcium fluorescence, CHO RD-HGA16 cells; antagonist; inhibition, % at 3 µM; 1.5% of 360,000 active; AID 624466, 2012;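 active = inhibition above a per-plate cutoff, the mean inhibition of test compounds on that plate plus 3 SD, cut at about 49% in these data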;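 note: 0% = DMSO plus EC80 beta-PEA response and 100% = DMSO alone without agonist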
#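 Test system: CHO RD-HGA16 cells bearing hTAAR1 | Reagent: β-PEA, EC80 | Compound dosing: 3 µM, single point | Schedule: Dye loading 75 min at 37 °C, then 30 min room temperature | Signal: Calcium fluorescence with Fluo-8 | Evaluation: Percent inhibition of PEA-evoked calcium signal, max/basal emission ratio | Control set: DMSO-only wells and EC80 β-PEA-stimulated wells | Repeats: Singlicate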
# An asterisk follows results filed as active; · = not tested or not shown.
SMILES,OX1R antag-1,TAAR1 ag,CHO parental Ca,OX1R antag-2,TAAR1 antag
Cc1cc(C(=O)CSc2nnnn2-c2ccccc2)c(C)n1CC1CCCO1 (stereo not given),17.6,3.9,-0.7,-14.7,3.5
CN(C)CCCNc1cc(O)c2ncccc2c1,45.0*,6.0,-11.3,-0.5,8.8
COc1ccc(NC(=O)C2(C)CCN2Cc2ccc(OC(F)(F)F)cc2)cc1OC (stereo not given),·,3.1,·,·,-2.6
Cc1ccc(-c2noc(CN(C(=O)C(c3ccccc3)c3ccccc3)C(C)C)n2)cc1,23.9,3.0,52.2*,13.5,8.7
c1ccc(-c2nc(-c3ccc(-c4ccon4)s3)no2)cc1,4.6,0.9,-0.2,-5.9,-26.0
COc1c([N+](=O)[O-])cc(C(=O)NNC(=O)c2ccc(C)cc2)cc1[N+](=O)[O-],45.7*,-0.5,-17.7,-12.7,-1.1
Cc1ccc(S(=O)(=O)NC(=O)Nc2ccc(N(C)C)cc2)cc1,51.4*,-0.4,-6.1,-16.0,-19.2
CCCC(=O)OC[C@H]1CN([C@H](C)c2ccccc2)S(=O)(=O)c2c(F)cccc2O1,·,-1.2,·,·,9.2
COc1ccc(C(=O)C(=O)N2CCC(c3ccccc3)CC2)cn1,·,-0.7,·,·,-0.7
C[N+](C)(C)CCN1CCc2ccccc21,·,2.6,·,·,-10.2
Brc1cccc(C=Nc2cccc3ncccc23)c1,4.5,4.7,5.5,-4.5,-3.8
O=C(NCC(c1cccs1)N1CCOCC1)c1cc2ccccc2o1 (stereo not given),21.1,5.6,-13.0,0.5,-2.2
CCn1c(O)c(N=NC(=O)c2ccc(CSc3nncn3C)cc2)c2ccccc21,70.3*,8.7,-16.9,-20.2,1.3
COc1ccc(CN2C[C@H](COCc3ccccc3)Oc3cccc(Oc4ccc(C(C)C)cc4)c3S2(=O)=O)cc1,·,3.4,·,·,31.6
COc1cccc(NC(=O)/C=C/c2ccco2)c1,12.6,0.0,1.4,-17.4,18.8
COc1ccccc1OCCSc1nnnn1-c1ccc(C)cc1,16.2,-0.9,40.1*,-41.2,19.0
C[C@@H](C(=O)Nc1ccc2ccccc2c1)[C@H]1C[C@]1(C)[C@H](NC(=O)c1cnccn1)c1ccccc1,69.4*,7.7,-27.8,27.0,18.1
ONC(=Nc1ccc(Cl)cc1)c1ccccc1,10.3,18.0,-7.2,4.0,-11.2
CN(C)S(=O)(=O)c1cccc2nsnc12,35.2*,-0.9,-5.2,-8.0,5.3
CC(C)(C)n1cnc2cc(NS(=O)(=O)c3ccc(Br)cc3)ccc21,59.4,18.2,58.0*,59.5*,24.5
CN(C)c1ccc(C#Cc2ccc3cc(CCO)oc(=O)c3c2)cc1,7.5,·,-7.0,-5.4,·
COC(=O)/C(=C(O)\C=C\c1ccccc1[N+](=O)[O-])c1nc2ccccc2[nH]1,55.6*,-3.1,-12.1,-23.1,14.4
COc1ccc(-c2n[nH]c(C)c2-c2ccc(Cl)cc2)c(O)c1OC,69.3,19.4,-10.3,-7.7,54.2*
CC(C)Cn1c(N)c(C(=O)CSc2ncnc3sc4c(c23)CCCC4)c(=O)n(C)c1=O,11.2,0.9,-0.1,-7.0,13.9
CCC1(c2ccc(OC)cc2)NC(=O)N(CC(=O)c2ccc3c(c2)OCCO3)C1=O (stereo not given),1.0,37.7*,-4.2,-0.8,-0.4
SMILES,OX1R antag-1,TAAR1 ag,CHO parental Ca,OX1R antag-2,TAAR1 antag
CN(C(=O)COC(=O)CCCN1C(=O)c2cccc3cccc(c23)C1=O)C1CCS(=O)(=O)C1 (stereo not given),66.8*,0.5,-11.7,-22.7,-4.8
CCOc1ncccc1C(=O)Nc1ccc2nc(C)sc2c1,76.2*,-0.2,-5.7,-3.7,0.3
COc1ccc(OC)c(C2=NOC(C(=O)N3CCN(c4ccccc4)CC3)C2)c1 (stereo not given),8.7,0.5,-7.4,-32.1,-12.9
CN1/C(=C\C(=O)c2ccco2)C(C)(C)c2ccccc21,32.6,1.8,70.9*,21.4,57.5*
CCOc1ccc(S(=O)(=O)NCc2ccncc2)cc1,24.9,6.1,3.5,-1.4,1.1
CCOC(=O)c1ccc(N=c2ssnc2Cl)cc1,·,34.6,·,·,26.6
Cc1ccc(-n2sc3ccccc3c2=O)cc1,24.8,25.9,32.3,19.3,-0.6
CCOc1ccc(S(=O)(=O)N(C(=O)c2ccco2)c2cc3sc(=O)oc3c3ccccc23)cc1,6.3,2.9,82.0*,68.7*,-0.3
O=C(Nc1ccccn1)c1ccc([N+](=O)[O-])o1,72.3*,·,-1.4,-6.0,·
CC(C)COC(=O)c1cccc2c1-c1ccccc1/C2=N\O,18.0,8.7,41.2*,-8.9,20.6
O=C(C[C@@H]1C/C=C\CCCC(=O)OC[C@@H]2CCCN2C1=O)N[C@@H](CO)Cc1ccccc1,5.2,0.8,-3.4,-18.1,1.4
CCc1nc(C)cn1S(=O)(=O)c1cc(C)c(OC)c(C)c1C,23.5,5.3,31.4*,1.7,38.6
Cn1cc(C(=O)N/N=C/c2cccc([N+](=O)[O-])c2)c2ccccc21,43.2*,0.8,-17.2,8.9,9.6
CC(C)n1c(CN(C)Cc2ccccc2)nc2c1c(=O)n(C)c(=O)n2C,54.1*,9.6,68.9*,15.8,30.9
O=C(COC(=O)Cc1ccsc1)Nc1cccc(F)c1,7.3,0.2,-8.9,-13.4,9.9
O=C(O)c1ccc(-c2sc(Nc3ccccc3)n[n+]2-c2ccc(F)cc2)cc1,5.3,·,-11.8,8.4,·
CC(C)NS(=O)(=O)c1ccc(NC(=O)C(C)OC(=O)C2CCC2)cc1 (stereo not given),10.9,35.3,-1.9,-10.7,-9.8
CC(C)Cc1nnc(NC(=O)CCc2c[nH]c3ccccc23)s1,11.8,4.2,-16.2,-10.0,-30.8
COc1cc(CC(=O)Nc2sccc2C(N)=O)cc(OC)c1OC,34.9,7.8,-24.2,4.8,12.7
CCOC(=O)c1ccc(NC(=O)c2nc[nH]c2C(=O)NCCCCCNC(=O)OC(C)(C)C)cc1,9.7,13.6,-9.1,-38.5,55.7*
CCOc1ccccc1NC(=O)CCNS(=O)(=O)c1cccc2nsnc12,67.4*,0.7,-10.7,-20.9,-8.4
CC(C)(C)S(=O)N1Cc2cc(C(=O)NCC(F)(F)F)nc(-c3cccc(-c4cccc(F)c4)c3)c2[C@H]1CCO (stereo not given in full),·,10.1,·,·,62.0*
